Series [1] relates to SW480. The series can be described thus: Antiproliferative activity against human SW480 cells incubated for 72 hrs by CCK8 assay. Conditions: SW480, 72 h. For orientation: Tetrazolium assays rely on reduction of a dye to a coloured formazan, in cell work by metabolically active cells.
For a further series, the system named is HCT-116. The experiment in a line: Antiproliferative activity against human HCT116 cells incubated for 72 hrs by CCK8 assay. Particulars: HCT-116, 72 h.
Series [2] is described as follows: Toxicity in BALB/C nude mouse xenografted with human SW480 cells assessed as induction of adverse effects at 50 mg/kg, ip dosed once daily for 12 consecutive days. Conditions: in vivo. It counts as organism-based. In short, it runs like this:
(§1)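 SW480 xenografts in nude mice, dosed intraperitoneally once a day for 12 consecutive days and compared with a vehicle group. Tumor growth followed over time and expressed as TGI, with data as mean ± standard deviation and significance by P value. Body weight and adverse effects were monitored throughout the study.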

In series [3] the test system is SW480. The series can be described thus: Induction of apoptosis in human SW480 cells assessed as early apoptotic cells level at 40 uM incubated for 24 hrs by propidium iode and annexin V-FITC staining based flow cytometry (reference value: 1.76%). The series is classed as functional.
The test system of series [4] is SW480. The series can be described thus: Antitumor activity against human SW480 cells xenografted in BALB/C nude mouse assessed as tumor growth inhibition at 50 mg/kg, ip dosed once daily for 12 consecutive days relative to control. Particulars: read-out: TGI. The series is classed as functional. In short, it runs like this: as §1
In general terms: In xenograft studies the graft and the host belong to different species.

A short description of series [5]: Toxicity in BALB/C nude mouse xenografted with human SW480 cells assessed as induction of body weight loss at 50 mg/kg, ip dosed once daily for 12 consecutive days. It counts as organism-based. Conditions: in vivo. In short, it runs like this:
as §1

Series [6] relates to SW480. The series can be described thus: Induction of apoptosis in human SW480 cells assessed as necrotic cells level at 40 uM incubated for 24 hrs by propidium iode and annexin V-FITC staining based flow cytometry (reference value: 2.79%). It counts as functional. On the technique in general: Flow cytometry measures light scatter and fluorescence of single cells or particles in a stream.

The subject of series [7] is Mus musculus. The series can be described thus: In-vivo protac activity at cereblon/PDE6D in BALB/C nude mouse xenografted with human SW480 cells assessed as decrease in PDEdelta level at 50 mg/kg, ip dosed once daily for 12 consecutive days by immunofluorescence assay. The series is classed as functional, organism-based. The gist of the method:
(§2)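 Tumor tissue from SW480-transplanted nude mice analysed by immunofluorescence for PDEδ, RAS and p-Akt protein expression.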

The test system of series [8] is SW480. The series can be described thus: Induction of apoptosis in human SW480 cells assessed as late apoptotic cells level at 40 uM incubated for 24 hrs by propidium iode and annexin V-FITC staining based flow cytometry (reference value: 4.46%). It counts as functional.
Series [9] is described as follows: Tmax in Sprague-Dawley rat at 50 mg/kg, ip measured after 0.083 to 24 hrs by LC-MS/MS analysis. The series is classed as ADME, organism-based. Particulars: in vivo. The gist of the method:
(§3)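 Rats given the compound intraperitoneally at 50 mg/kg, with drug levels measured in plasma over time. The concentration–time profile gave half-life, Cmax and AUC.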

The test system of series [10] is SW480. The series can be described thus: Induction of apoptosis in human SW480 cells assessed as late apoptotic cells level at 20 uM incubated for 24 hrs by propidium iode and annexin V-FITC staining based flow cytometry (reference value: 4.46%). The series is classed as functional.
The test system of series [11] is SW480. The experiment in a line: Induction of apoptosis in human SW480 cells assessed as necrotic cells level at 20 uM incubated for 24 hrs by propidium iode and annexin V-FITC staining based flow cytometry (reference value: 2.79%). The series is classed as functional.
For series [12], the system named is SW480. The series can be described thus: Antiproliferative activity against human SW480 cells incubated for 72 hrs in presence of 30 uM pomalidomide by CCK8 assay. Particulars: SW480, 72 h.
The subject of series [13] is Mus musculus. The series can be described thus: In-vivo protac activity at cereblon/PDE6D in BALB/C nude mouse xenografted with human SW480 cells assessed as decrease in p-Akt level at 50 mg/kg, ip dosed once daily for 12 consecutive days by immunofluorescence assay. The series is classed as functional, organism-based. In short, it runs like this:
as §2

Series [14] can be described thus: Permeability in human Caco2 cells. The series is classed as ADME, cell-based. Particulars: caco-2.
A short description of series [15]: AUC (0 to infinity) in Sprague-Dawley rat at 50 mg/kg, ip measured after 0.083 to 24 hrs by LC-MS/MS analysis. It counts as ADME, organism-based. More on the design: dose 50 mg/kg, route intraperitoneal, time infinity. Particulars: in vivo. The gist of the method:
as §3

In series [16] the test system is SW480. The experiment in a line: Induction of apoptosis in human SW480 cells assessed as early apoptotic cells level at 20 uM incubated for 24 hrs by propidium iode and annexin V-FITC staining based flow cytometry (reference value: 1.76%). It counts as functional.
For another series, the system named is MIA PaCa-2. The series can be described thus: Antiproliferative activity against human MIAPaCa2 cells incubated for 72 hrs by CCK8 assay. It counts as functional, cell-based.
Series [17] is described as follows: Half life in Sprague-Dawley rat at 50 mg/kg, ip measured after 0.083 to 24 hrs by LC-MS/MS analysis. The series is classed as ADME, organism-based. Particulars: in vivo. The gist of the method: as §3
Series [18] is described as follows: Clearance in Sprague-Dawley rat at 50 mg/kg, ip measured after 0.083 to 24 hrs by LC-MS/MS analysis. It counts as ADME, organism-based. Particulars: in vivo. The gist of the method:
as §3

The nature of series [19]: Cmax in Sprague-Dawley rat at 50 mg/kg, ip measured after 0.083 to 24 hrs by LC-MS/MS analysis. The series is classed as ADME, organism-based. More on the design: dose 50 mg/kg, route intraperitoneal. Conditions: in vivo. In short, it runs like this: as §3

11 compounds from ChEMBL document CHEMBL4616722, “Discovery of Novel PDEδ Degraders for the Treatment of KRAS Mutant Colorectal Cancer” (J Med Chem, 2020) can be followed below.

The source made the active and inactive calls. The rule behind the calls is not given here.

A word on the IC50: it is the concentration needed to halve the response being measured. Usually Tmax stands for the time at which the peak concentration occurs. One may read the AUC(0-inf) as total exposure, with the tail of the curve extrapolated. Read a high AUC(0-inf) as more exposure. In general, half-life refers to the time in which the quantity being followed falls by half. The low end stands for fast loss, the high end for slow loss. As usually defined, the CL/F is clearance divided by bioavailability, as obtained after extravascular dosing. The term Cmax denotes the highest concentration seen after dosing.

`Cc1ccc(-n2nc3c(=O)n(CCCC(=O)NCCCCNc4cccc5c4C(=O)N(C4CCC(=O)NC4=O)C5=O)nc(C)c3c2C)cc1` (stereo unspecified): the IC50 in the series on SW480 [1] came to 76 µM; with HCT-116, 51 µM.

In the case of `Cc1ccc(-n2nc3c(=O)n(CCCC(=O)NCCCCCCCCNc4cccc5c4C(=O)N(C4CCC(=O)N(C)C4=O)C5=O)nc(C)c3c2C)cc1` (stereo unspecified), the IC50 with SW480 [1] stood at 70 µM.

For the compound `Cc1ccc(-n2nc3c(=O)n(CCCC(=O)NCCOCCOCCNc4cccc5c4C(=O)N(C4CCC(=O)NC4=O)C5=O)nc(C)c3c2C)cc1` (stereo unspecified), the values for the IC50 in the series with SW480 [1] and in the series with HCT-116 were 58 µM and 25 µM, respectively.

As to `Cc1ccc(-n2nc3c(=O)n(CCCC(=O)NCCCCCCCNc4cccc5c4C(=O)N(C4CCC(=O)NC4=O)C5=O)nc(C)c3c2C)cc1` (stereo unspecified), the IC50 with SW480 [1] worked out at 12 µM; in the series with HCT-116 it was 20 µM.

In the case of `Cc1ccc(-n2nc3c(=O)n(CCCC(=O)NCCCCCCCCNc4ccc5c(c4)C(=O)N(C4CCC(=O)NC4=O)C5=O)nc(C)c3c2C)cc1` (stereo unspecified), it took 7 µM to reach half-maximal inhibition in the series with SW480 [1] (IC50).

As to `Cc1ccc(-n2nc3c(=O)n(CCCC(=O)NCCCCCNc4cccc5c4C(=O)N(C4CCC(=O)NC4=O)C5=O)nc(C)c3c2C)cc1` (stereo unspecified), the IC50 turned out to be 17 µM in the series with SW480 [1] and 32 µM in the series on HCT-116.

In the case of `Cc1ccc(-n2nc3c(=O)n(CCCC(=O)NCCCOCCOCCOCCCNc4cccc5c4C(=O)N(C4CCC(=O)NC4=O)C5=O)nc(C)c3c2C)cc1` (stereo unspecified), the IC50 was 26 µM in the series on SW480 [1] and 23 µM with HCT-116.

Take `Cc1ccc(-n2nc3c(=O)n(CCCC(=O)NCCCCCCNc4cccc5c4C(=O)N(C4CCC(=O)NC4=O)C5=O)nc(C)c3c2C)cc1` (stereo unspecified): the IC50 in the series on SW480 [1] amounted to 15 µM; in the series on HCT-116, 19 µM.

Turning to `Cc1ccc(-n2nc3c(=O)n(CCCC(=O)NCC(C)c4ccccc4)nc(C)c3c2C)cc1` (stereo unspecified), the Activity entry in [2] is “Non-Toxic”; with SW480 [3] it was 2.49%; in series [5], “Non-Toxic”; in the series on SW480 [6], 2.44%; in the series with SW480 [8] it was 8.61%. Further, the IC50 in the series with SW480 [1] is 56 µM; in the series on HCT-116, 74 µM. In the series on SW480 [4], the inhibition in vivo at 50 mg/kg was 24%. Besides, the result in the series with Mus musculus [7] was inactive.

As for `Cc1ccc(-n2nc3c(=O)n(CCCC(=O)NCCCCCCCCNc4cccc5c4C(=O)N(C4CCC(=O)NC4=O)C5=O)nc(C)c3c2C)cc1` (stereo unspecified), the Tmax in series [9] amounted to 1.67 h. Besides, the Activity entry in series [2] is recorded as “Non-Toxic”; in the series on SW480 [10], 2.06%; with SW480 [3], 62.58%; in the series on SW480 [11], 0.9%; in series [5], “Non-Toxic”; in the series on SW480 [16], 36.25%. The Activity is 0.37% in the series with SW480 [6] and 2.95% in the series on SW480 [8]. For the same compound, the IC50 turned out to be 8 µM with SW480 [1], 71 µM in the series with SW480 [12] and 8 µM in the series with HCT-116. In addition, in the series on SW480 [4], the inhibition in vivo at 50 mg/kg is 43%. Further, the result in the series on Mus musculus [13], with MIA PaCa-2 and in the series on Mus musculus [7] was Active. Besides, the permeability result in series [14] is “Impermeable”. In series [15], this compound showed an AUC(0-inf) of 4710 ng·h/mL. In series [17], this compound had a half-life of 5.11 h. For the same compound, the CL/F in [18] was 179 mL/min/kg. The same compound returned a Cmax in series [19] of 564 ng/mL.

Consider `Cc1ccc(-n2nc3c(=O)n(CCCC(=O)NCCCNc4cccc5c4C(=O)N(C4CCC(=O)NC4=O)C5=O)nc(C)c3c2C)cc1` (stereo unspecified), for which the IC50 in the series on SW480 [1] stood at 81 µM; with HCT-116 it was 68 µM.
